ChEMBL document CHEMBL1926665, “Anti-AIDS agents 85. Design, synthesis, and evaluation of 1R,2R-dicamphanoyl-3,3-dimethyldihydropyrano-[2,3-c]xanthen-7(1H)-one (DCX) derivatives as novel anti-HIV agents” (Eur J Med Chem, 2012)
pEC50: −log10 of the molar value.

How the values were obtained:
[1] = tested on: Human immunodeficiency virus 1; assay: Antiviral activity against wild type HIV1 NL4-3 infected in human TZM-bl cells after 48 hrs by luciferase reporter gene assay; type: functional, organism-based; details: Human immunodeficiency virus 1, NL4-3, TZM-bl
How it was run: (§1)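 Single-round infection of TZM-bl cells (NL4-3 or RTMDR1 strain), with luciferase reporter read-out. Virus at 200 TCID50 was mixed with eight four-fold serial dilutions of sample in growth medium, then incubated 48 h. Luciferase was read by luminometer. EC50 is the concentration giving a 50% drop in RLU versus virus control after background subtraction. Values are means of at least three independent experiments.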

[2] = Selectivity index, ratio of CC50 for human TZM-bl cells to EC50 for wild type HIV1 NL4-3 infected in human TZM-bl cells; type: toxicity, cell-based; details: read-out: Ratio CC50/EC50
How it was run: (§2)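 Selectivity index is CC50 ÷ EC50. CC50 came from the CytoTox-Glo cytotoxicity kit run per the maker's protocol in TZM-bl cells. EC50 came from the 48 h single-round TZM-bl luciferase infection assay (200 TCID50 virus, eight four-fold dilutions) against the NL4-3 or RTMDR1 strain. Values are averaged from at least three independent experiments.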

[3] = Cytotoxicity against human TZM-bl cells by CytoTox-Glo assay; type: cell-based
[4] = Selectivity index, ratio of CC50 for human TZM-bl cells to EC50 for drug-resistance HIV1 RTMDR1 infected in human TZM-bl cells; type: toxicity, cell-based; details: read-out: Ratio CC50/EC50; how it was run: as §2
[5] = tested on: Human immunodeficiency virus 1; assay: Antiviral activity against drug-resistance HIV1 RTMDR1 infected in human TZM-bl cells after 48 hrs by luciferase reporter gene assay; type: functional, organism-based; details: Human immunodeficiency virus 1, RTMDR1, TZM-bl; how it was run: as §1
[6] = tested on: Human immunodeficiency virus 1; assay: Ratio of 2-EDCP EC50 to compound EC50 for wild type HIV1 NL4-3 infected in human TZM-bl cells; type: functional
[7] = tested on: Human immunodeficiency virus 1; assay: Antiviral activity against drug-resistance HIV1; type: functional, organism-based
[8] = tested on: Human immunodeficiency virus 1; assay: Antiviral activity against wild type HIV1; type: functional, organism-based

SMILES | pEC50 [1] | selectivity ratio [2] | CC50 [3] | selectivity ratio [4] | pEC50 [5] | Ratio EC50 [6] | pEC50 [7] | pEC50 [8]
COc1cc2c(c3oc4cc(C#N)ccc4c(=O)c13)[C@@H](OC(=O)C13CCC(C)(C(=O)O1)C3(C)C)[C@@H](OC(=O)C13CCC(C)(C(=O)O1)C3(C)C)C(C)(C)O2 (stereo partly drawn) | 6.70 | 45.4 | 9.08 µM | – | – | – | – | –
COc1cc2c(c3oc4cccc(C)c4c(=O)c13)[C@@H](OC(=O)C13CCC(C)(C(=O)O1)C3(C)C)[C@@H](OC(=O)C13CCC(C)(C(=O)O1)C3(C)C)C(C)(C)O2 (stereo partly drawn) | 6.82 | 77.3 | 11.6 µM | 31.4 | 6.43 | – | – | –
COc1cc2c(c3oc4ccc(C#N)cc4c(=O)c13)[C@@H](OC(=O)C13CCC(C)(C(=O)O1)C3(C)C)[C@@H](OC(=O)C13CCC(C)(C(=O)O1)C3(C)C)C(C)(C)O2 (stereo partly drawn) | 6.54 | > 47.8 | > 13.8 µM | – | – | – | – | –
COc1cc2c(c3oc4ccc(Br)cc4c(=O)c13)[C@@H](OC(=O)C13CCC(C)(C(=O)O1)C3(C)C)[C@@H](OC(=O)C13CCC(C)(C(=O)O1)C3(C)C)C(C)(C)O2 (stereo partly drawn) | 5.83 | 6.83 | 9.23 µM | – | – | – | – | –
COc1cccc2oc3c4c(cc(OC)c3c(=O)c12)OC(C)(C)[C@H](OC(=O)C12CCC(C)(C(=O)O1)C2(C)C)[C@@H]4OC(=O)C12CCC(C)(C(=O)O1)C2(C)C (stereo partly drawn) | 5.77 | 6.83 | 11.6 µM | – | – | – | – | –
COc1cc2c(c3oc4ccc(CBr)cc4c(=O)c13)[C@@H](OC(=O)C13CCC(C)(C(=O)O1)C3(C)C)[C@@H](OC(=O)C13CCC(C)(C(=O)O1)C3(C)C)C(C)(C)O2 (stereo partly drawn) | 5.34 | > 5.55 | > 25.2 µM | – | – | – | – | –
COc1cc2c(c3oc4ccccc4c(=O)c13)[C@@H](OC(=O)C13CCC(C)(C(=O)O1)C3(C)C)[C@@H](OC(=O)C13CCC(C)(C(=O)O1)C3(C)C)C(C)(C)O2 (stereo partly drawn) | 7.20 | > 227 | > 14.3 µM | > 193 | 7.13 | 1.5 | – | –
COc1cc2c(c3oc4cc(C)ccc4c(=O)c13)[C@@H](OC(=O)C13CCC(C)(C(=O)O1)C3(C)C)[C@@H](OC(=O)C13CCC(C)(C(=O)O1)C3(C)C)C(C)(C)O2 (stereo partly drawn) | 7.02 | > 147 | > 14 µM | > 38.6 | 6.44 | – | – | –
CC1(C)Oc2ccc3c(=O)c4ccccc4oc3c2[C@@H](OC(=O)C23CCC(C)(C(=O)O2)C3(C)C)[C@H]1OC(=O)C12CCC(C)(C(=O)O1)C2(C)C (stereo partly drawn) | 6.51 | > 96.8 | > 29.8 µM | > 54.6 | 6.26 | – | – | –
COc1cc2c(c3oc4c(C)cccc4c(=O)c13)[C@@H](OC(=O)C13CCC(C)(C(=O)O1)C3(C)C)[C@@H](OC(=O)C13CCC(C)(C(=O)O1)C3(C)C)C(C)(C)O2 (stereo partly drawn) | 5.82 | 2.84 | 4.32 µM | – | – | – | – | –
COc1cc2c(c3oc4ccccc4/c(=N\O)c13)[C@@H](OC(=O)C13CCC(C)(C(=O)O1)C3(C)C)[C@@H](OC(=O)C13CCC(C)(C(=O)O1)C3(C)C)C(C)(C)O2 (stereo partly drawn) | 6.92 | > 118 | > 13.9 µM | – | – | – | – | –
COc1cc2c(c3oc4c(F)cccc4c(=O)c13)[C@@H](OC(=O)C13CCC(C)(C(=O)O1)C3(C)C)[C@@H](OC(=O)C13CCC(C)(C(=O)O1)C3(C)C)C(C)(C)O2 (stereo partly drawn) | 6.64 | 33.9 | 7.8 µM | – | – | – | – | –
COc1cc2c(c3oc4ccc(C)cc4c(=O)c13)[C@@H](OC(=O)C13CCC(C)(C(=O)O1)C3(C)C)[C@@H](OC(=O)C13CCC(C)(C(=O)O1)C3(C)C)C(C)(C)O2 (stereo partly drawn) | 7.19 | 175 | 11.4 µM | 141 | 7.09 | – | – | –
COc1ccc2oc3c4c(cc(OC)c3c(=O)c2c1)OC(C)(C)[C@H](OC(=O)C12CCC(C)(C(=O)O1)C2(C)C)[C@@H]4OC(=O)C12CCC(C)(C(=O)O1)C2(C)C (stereo partly drawn) | 6.92 | 88.8 | 10.8 µM | 25.7 | 6.38 | – | – | –
COc1ccc2c(=O)c3c(OC)cc4c(c3oc2c1)[C@@H](OC(=O)C12CCC(C)(C(=O)O1)C2(C)C)[C@@H](OC(=O)C12CCC(C)(C(=O)O1)C2(C)C)C(C)(C)O4 (stereo partly drawn) | 6.44 | > 37.8 | > 13.7 µM | – | – | – | – | –
COc1cc(C)c2c(=O)c3c(OC)cc4c(c3oc2c1)[C@@H](OC(=O)C12CCC(C)(C(=O)O1)C2(C)C)[C@@H](OC(=O)C12CCC(C)(C(=O)O1)C2(C)C)C(C)(C)O4 (stereo partly drawn) | 6.85 | > 192 | > 26.8 µM | – | – | – | – | –
Cc1cc(=O)c2c(C)cc3c(c2o1)[C@@H](OC(=O)C12CCC(C)(C(=O)O1)C2(C)C)[C@@H](OC(=O)C12CCC(C)(C(=O)O1)C2(C)C)C(C)(C)O3 (stereo partly drawn) | – | – | – | – | – | – | 6.31 | 7.44
COc1cc2c(c3oc4cccc(O)c4c(=O)c13)[C@@H](OC(=O)C13CCC(C)(C(=O)O1)C3(C)C)[C@@H](OC(=O)C13CCC(C)(C(=O)O1)C3(C)C)C(C)(C)O2 (stereo partly drawn) | 6.48 | 24.5 | 8.1 µM | – | – | – | – | –
COc1cc2c(c3oc4ccc(F)cc4c(=O)c13)[C@@H](OC(=O)C13CCC(C)(C(=O)O1)C3(C)C)[C@@H](OC(=O)C13CCC(C)(C(=O)O1)C3(C)C)C(C)(C)O2 (stereo partly drawn) | 7.00 | 260 | 26 µM | 162 | 6.80 | – | – | –
COc1cc2c(c3oc4cccc(F)c4c(=O)c13)[C@@H](OC(=O)C13CCC(C)(C(=O)O1)C3(C)C)[C@@H](OC(=O)C13CCC(C)(C(=O)O1)C3(C)C)C(C)(C)O2 (stereo partly drawn) | 7.21 | > 224 | > 13.9 µM | > 214 | 7.19 | – | – | –
CCc1cc(=O)c2ccc3c(c2o1)[C@@H](OC(=O)C12CCC(C)(C(=O)O1)C2(C)C)[C@@H](OC(=O)C12CCC(C)(C(=O)O1)C2(C)C)C(C)(C)O3 (stereo partly drawn) | 7.05 | 136 | 12.1 µM | 110 | 6.96 | – | 6.96 | 7.15
